Bioassay records deposited in PubChem BioAssay by several laboratories.
NR2E3 ag-1 – human photoreceptor-specific nuclear receptor agonism; 360,000 compounds, 0.35% hits; inhibition of corepressor binding, % at 3.98 µM; CHO-S Gal4-NCOR/VP16-NR2E3 two-hybrid, luciferase;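 active means inhibition above the mean of all tested compounds plus 3 SD, cut at about 70% in these data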;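 further: higher means lower luciferase signal from less NR2E3 corepressor binding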
Target sequence (Q9Y5X4 whole entry, looked up, the tested form may be a part): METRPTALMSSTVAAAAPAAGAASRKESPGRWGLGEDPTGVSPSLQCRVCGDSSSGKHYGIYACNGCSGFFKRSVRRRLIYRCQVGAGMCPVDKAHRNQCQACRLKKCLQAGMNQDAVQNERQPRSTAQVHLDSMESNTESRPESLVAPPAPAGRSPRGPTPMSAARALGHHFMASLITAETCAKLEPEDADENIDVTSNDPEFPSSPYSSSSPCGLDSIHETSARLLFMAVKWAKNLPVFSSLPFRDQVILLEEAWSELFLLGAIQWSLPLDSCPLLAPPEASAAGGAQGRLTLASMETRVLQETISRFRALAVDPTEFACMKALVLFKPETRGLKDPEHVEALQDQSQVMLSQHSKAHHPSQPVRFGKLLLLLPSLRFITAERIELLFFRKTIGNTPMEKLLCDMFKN
aDG glyco up – increases alpha dystroglycan glycosylation; Pro5-aDG cells, alpha-DG glycosylation AlphaScreen (IIH6); 0% Pro5, 100% B10-LARGE cell signal; activation, % at 10 µM; 360,000 compounds, 0.22% hits;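 active means activation of at least 8% versus controls, or a plate z-score of at least 8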;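 further: Pro5 are CHO cells carrying HIG-tagged alpha-DG that lacks glycosylation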
NR2E3 ag-2 – NR2E3 (human) agonism | inhibition of corepressor binding, % at 4.78 µM | GST-NR2E3/biotin-RetCOR TR-FRET, 1536-well | Q9Y5X4 | AID 2300 | 320,000 compounds, 0.12% hits;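 active means percent inhibition above the cutoff of mean plus 3 SD of all tested compounds, set per screening campaign, cut at about 20% in these data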
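System: GST-tagged NR2E3 plus biotinylated RetCOR corepressor; Buffer or medium: pH 7.5 Tris-based buffer; Probe or stimulus: RetCOR corepressor, biotinylated, 7 nM; Doses: compound at 4.8 µM, single dose; Schedule: 5 h incubation at 4 °C; Technique: time-resolved FRET; Evaluation: percent inhibition of TR-FRET ratio; Replication: one well per compound, singlicate testing.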
Jurkat NFkB inh – lowers PMA/ionomycin-induced NF-kB signal in Jurkat cells; PMA/ionomycin-induced NF-kB luciferase reporter, luminescence; inhibition, % at 4 µM; 330,000 compounds, 0.53% hits; in the data active means inhibition above about 50%
697 NFkB inh – inhibitors of the PMA/ionomycin-induced NF-kB reporter in 697 B cells. inhibition, % at 4 µM. 330,000 compounds, 0.33% hits. 697 B-cell NF-kB luciferase reporter, 16 h; in the data active means inhibition above about 35%
MPTP inh – inhibitors of mitochondrial permeability transition pore; AID 602449; 360,000 compounds, 1.4% hits; inhibition, % at 10 µM; isolated mouse mitochondria, Ca2+ swelling absorbance, 30 min;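 active means inhibition of 50% or more, scaled per plate between neutral and stimulator controls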
NR2E3 ag conf – NR2E3 agonism confirmed in two-hybrid assay; 2,300 compounds, 51% hits; inhibition, % at 3.98 µM; CHO-S mammalian two-hybrid NR2E3-NCOR, luciferase luminescence; shares compounds with NR2E3 ag-1; AID 624378;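 active means average inhibition above a cutoff equal to the mean inhibition of all tested compounds plus one SD, cut at about 70% in these data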
VP16 counter – reduces GAL4-VP16 reporter signal in NR2E3 counterscreen; shares compounds with NR2E3 ag-1; CHO-S GAL4-VP16 luciferase reporter, luminescence; inhibition, % at 3.98 µM; 2,300 compounds, 29% hits;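 active means mean inhibition above a cutoff equal to the average over all tested compounds plus one standard deviation, cut at about 70% in these data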;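 further: luciferase from a UAS reporter driven by GAL4-VP16 transactivation; higher means less reporter light so more repression of VP16 activity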
A number is an active result; - = inactive; . = no result given. Rows were chosen to be rich in hits. Some 2.4% of all compounds tested hit in one or more screens of this group.

SMILES	NR2E3 ag-1	aDG glyco up	NR2E3 ag-2	Jurkat NFkB inh	697 NFkB inh	MPTP inh	NR2E3 ag conf	VP16 counter
CC(C)(C)c1ccc(-n2ncc3c2CCCC3NC(=O)c2cnccn2)cc1 (stereo not given)	88.8	-	-	-	-	-	-	-
CC(=O)Nc1ccc(-c2ccnc3c2CC(C)(C(=O)Nc2ccc(F)c(Cl)c2)O3)cc1 (stereo not given)	-	-	.	.	.	-	.	.
COC1CCCN(Cc2c(C(=O)N3CCN(C4CCCCC4)CC3)nc3ccccn23)C1 (stereo not given)	-	-	-	-	-	-	.	.
COc1ccc(C(=O)Nc2ccc(Cl)cc2F)cc1S(=O)(=O)N1CCCC1	-	-	-	-	-	-	.	.
Cc1n[nH]c(C)c1CN(C)C(=O)C1CCC(=O)N(CCc2cccc(F)c2)C1 (stereo not given)	-	-	-	-	-	-	.	.
CN1CCN(C(=O)c2ccc(-c3cnn(C)c3)c3ccoc23)CC1	-	-	.	.	.	-	.	.
CN(C)C(=S)N=c1ssc(=S)n1Cc1ccccc1	90.4	-	.	.	.	-	-	-
Cc1ccc(/C=C/C(=O)c2c(C)cc(C)[nH]c2=O)cc1	-	-	-	-	-	-	-	-
COC(=O)C12OCC34C(CC5C(C)=C(O)C(=O)CC5(C)C3C(O)C1O)OC(=O)C(OC(=O)C=C(C)C)C24 (stereo not given)	103.4	-	.	.	.	-	99.5	98.4
CCc1ccc(/C=C/C(=O)c2c(C)cc(C)[nH]c2=O)cc1	-	-	-	-	-	-	.	.
CCn1nnnc1SCC(=O)Nc1ccc(F)cc1	-	-	-	-	-	-	.	.
O=S1(=O)CC(N2CCN(Cc3ccccc3F)CC2)CN1Cc1cn(Cc2ccc(C(F)(F)F)cc2)nn1 (stereo not given)	-	-	.	.	.	-	.	.
CS(=O)(=O)N1Cc2cc(C(=O)NCC3CC3)nc(-c3cccc(-c4cccnc4)c3)c2[C@@H]1CCO	-	-	.	.	.	-	.	.
C=CCn1c(O)c(N=NC(=S)Nc2cccc(C)c2)c2ccccc21	79.8	-	-	-	-	-	-	-
O=C(Nc1ccc(N2CCN(C(=O)c3ccco3)CC2)cc1)c1ccc2c(c1)OCO2	-	-	-	-	-	-	-	-
O=C1Cc2c([nH]c3ccc([N+](=O)[O-])cc23)-c2ccccc2N1	85.4	-	.	.	.	-	97.2	71.2
COCCN(Cc1cc2ccc(C)cc2[nH]c1=O)S(=O)(=O)c1ccccc1	-	-	-	-	-	-	.	.
CC(C)(C)CC(=O)O/N=C(\N)c1ccncc1	-	-	-	-	-	-	.	.
NS(=O)(=O)c1ccc(CCNC(=O)CCCn2ncn3c(cc4occc43)c2=O)cc1	-	-	-	-	-	-	.	.
CCOc1ccc(S(=O)(=O)N2CCCCC2)c2ccccc12	-	-	-	-	-	-	-	-
COc1cccc(C=Nc2ccc3c(c2)OCCO3)c1O	74	-	-	-	-	-	-	-
Cc1ccccc1NC(=S)Nc1ccccc1	-	-	-	-	-	-	.	.
Cc1ccc(-n2ncc3c2CCCC3NC(=O)c2ocnc2C)cc1C (stereo not given)	100.9	-	-	-	-	-	90.4	79.9
CCC(=O)N1CCCc2cc(S(=O)(=O)N3CCN(c4ccccn4)CC3)ccc21	-	-	-	-	-	-	93	-
COc1cnc(-c2ccccn2)nc1N(C)c1ccccc1	105	-	-	-	-	-	94	-
SMILES	NR2E3 ag-1	aDG glyco up	NR2E3 ag-2	Jurkat NFkB inh	697 NFkB inh	MPTP inh	NR2E3 ag conf	VP16 counter
Cc1cc(NCc2ccccn2)n2ncc(-c3ccccc3)c2n1	-	-	-	-	-	-	.	.
Cc1ccc(S(=O)(=O)N(C)C)cc1NC(=S)Nc1cccc2ccccc12	-	-	-	-	-	-	.	.
C=C1C(=O)C23C(O)C1CCC2C12CCCC(C)(COC(C)=O)C1C(O)C3(O)OC2 (stereo not given)	91.2	-	.	.	.	-	-	-
C=CCn1c(O)c(N=NC(=S)Nc2ccccc2F)c2ccccc21	86.2	-	-	-	-	-	-	-
Cc1cc(=S)nc(-c2ccccn2)[nH]1	76	-	-	-	-	-	-	-
Cc1ccc(NS(=O)(=O)c2ccc3c(c2)n(C)c(=O)n3C)c(C)c1	-	-	-	-	-	-	.	.
Nc1cc(S(=O)(=O)N2CCCCC2)ccc1N1CCOCC1	-	-	-	-	-	-	.	.
N#Cc1ccccc1OCCCN1CCC(Cc2ccccc2)CC1	-	-	-	-	-	-	.	.
CCOc1ccc(S(=O)(=O)Nc2ccc3c(c2)n(C)c(=O)n3C)cc1	74	-	-	-	-	-	-	-
CC1=NN(C(N)=S)C(=O)C1N=Nc1ccccc1C (stereo not given)	74	-	-	-	-	-	-	-
CNc1nc(NCc2ccc(C)cc2C)c2sccc2n1	-	-	.	.	.	-	-	-
Cn1cc(CN2CCC[C@H]2CO)c(-c2cccc(Cl)c2)n1	-	-	-	-	-	-	.	.
CCc1ccc(OCC(=O)NNC(=O)c2cnccn2)c(Br)c1	-	-	-	-	-	-	.	.
O=C1Nc2ccccc2C(=O)N2c3ccccc3NC(=O)C12 (stereo not given)	-	-	.	.	.	-	.	.
OC(CN1CCN(c2ncc(C(F)(F)F)cc2Cl)CC1)c1ccccc1 (stereo not given)	-	-	-	-	-	-	.	.
O=C(CCC(=O)N1CCN(c2ccc(Cl)c(Cl)c2)CC1)c1ccccc1	91.3	-	-	-	-	-	96.4	76.2
S=C(Nc1ccc2cn[nH]c2c1)Nc1ccc(Cl)cc1Cl	-	-	-	-	-	-	.	.
CN(c1ccc(F)cc1)S(=O)(=O)c1ccc(Cl)c(C(=O)Nc2ccncc2)c1	87	-	-	-	-	-	-	-
CCCNC(=O)c1ccccc1NS(=O)(=O)c1ccc(OC)c(OC)c1	-	-	-	-	-	-	.	.
COc1ccc(C(=O)c2c(C(F)(F)F)oc3c2C(=O)c2ccccc2C3=O)cc1OC	89	5.7	-	-	-	-	100	-
C=CCOc1ccc(/C=C/C(=O)OCC(=O)NCc2cccs2)cc1	-	-	-	-	-	-	.	.
COc1cc(/C=N/NC(=O)c2cc(C34CC5CC(CC(C5)C3)C4)[nH]n2)ccc1O	70	-	-	-	-	-	-	-
COc1ccc(OC)c(NC(=O)c2nnn(Cc3ccccc3C)c2N)c1	-	-	-	-	-	-	80	-
CCOC(=O)[C@]12CCC=C1N(Cc1cccc3ccccc13)C(=O)[C@H](CC(=O)NCCc1ccccc1OC)C2	-	-	.	.	.	-	.	.
CC1=NN(C(N)=S)C(=O)C1N=Nc1c(C)cc(C)cc1C (stereo not given)	73	-	-	-	-	-	-	-
